The term Ki denotes a dissociation constant, usually derived from enzyme kinetics or from competition with a known ligand. High values mean lower affinity, low ones higher affinity. As usually defined, the IC50 is the concentration that inhibits the measured activity by half. High values mean a need for much substance, low ones inhibition by little substance. A word on the microsomal CLint: it is the capacity of the preparation to metabolise the compound, expressed as a volume cleared per time. By bioavailability is commonly meant the share of a dose that reaches the circulation, judged against a reference dose that is usually intravenous. What is called inhibition is the change of the read-out against control, counted positive when it falls. What is called ED50 is the midpoint of the dose-response relation.

Data set [1] deals with T1, 5-hydroxytryptamine receptor 3A (Homo sapiens, UniProt P46098).
T1 sequence (P46098 whole entry): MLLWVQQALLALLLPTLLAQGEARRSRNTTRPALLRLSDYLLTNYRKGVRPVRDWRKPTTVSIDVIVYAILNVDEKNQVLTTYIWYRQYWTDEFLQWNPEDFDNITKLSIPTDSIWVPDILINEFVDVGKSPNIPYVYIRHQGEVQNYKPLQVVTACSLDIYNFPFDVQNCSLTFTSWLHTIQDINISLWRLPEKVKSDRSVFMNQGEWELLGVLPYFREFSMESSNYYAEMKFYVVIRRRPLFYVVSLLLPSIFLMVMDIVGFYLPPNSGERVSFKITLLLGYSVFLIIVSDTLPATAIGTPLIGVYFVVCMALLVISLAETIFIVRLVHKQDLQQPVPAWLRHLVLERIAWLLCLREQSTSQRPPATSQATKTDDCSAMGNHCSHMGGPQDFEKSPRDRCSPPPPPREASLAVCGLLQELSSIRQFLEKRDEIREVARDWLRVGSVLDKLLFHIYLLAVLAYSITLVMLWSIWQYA
As to the kind of experiment: Binding affinity to human HT3A receptor.

In a further data set the target is Cytochrome P450 3A4 (Homo sapiens, UniProt P08684). As to the kind of experiment: Inhibition of human CYP3A4. The format is ADME.
Chain of Cytochrome P450 3A4 (P08684 whole entry): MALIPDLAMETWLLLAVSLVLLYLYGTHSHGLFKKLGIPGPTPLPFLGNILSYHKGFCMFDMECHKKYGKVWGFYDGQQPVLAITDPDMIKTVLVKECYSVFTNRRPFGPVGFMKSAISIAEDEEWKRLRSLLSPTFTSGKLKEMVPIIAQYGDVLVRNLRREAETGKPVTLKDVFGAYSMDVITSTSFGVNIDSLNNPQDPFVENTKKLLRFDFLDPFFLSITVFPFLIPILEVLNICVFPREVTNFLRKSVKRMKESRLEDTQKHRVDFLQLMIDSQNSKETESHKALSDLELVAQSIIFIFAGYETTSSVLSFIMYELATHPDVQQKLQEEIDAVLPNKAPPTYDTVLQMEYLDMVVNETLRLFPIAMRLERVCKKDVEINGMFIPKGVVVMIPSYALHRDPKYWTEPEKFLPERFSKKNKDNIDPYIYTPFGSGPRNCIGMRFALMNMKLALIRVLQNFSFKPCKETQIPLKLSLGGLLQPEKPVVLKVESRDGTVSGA
Data set [2] can be described thus: Intrinsic clearance in human liver microsomes. The format is ADME, Microsome.
In data set [3] the target is Voltage-gated inwardly rectifying potassium channel KCNH2 (Homo sapiens, UniProt Q12809). As to the kind of experiment: Inhibition of human ERG expressed in HEK cells by patch clamp technique. On the technique in general: In patch-clamp work, channel activity is measured electrically.
Chain of Voltage-gated inwardly rectifying potassium channel KCNH2 (Q12809 whole entry): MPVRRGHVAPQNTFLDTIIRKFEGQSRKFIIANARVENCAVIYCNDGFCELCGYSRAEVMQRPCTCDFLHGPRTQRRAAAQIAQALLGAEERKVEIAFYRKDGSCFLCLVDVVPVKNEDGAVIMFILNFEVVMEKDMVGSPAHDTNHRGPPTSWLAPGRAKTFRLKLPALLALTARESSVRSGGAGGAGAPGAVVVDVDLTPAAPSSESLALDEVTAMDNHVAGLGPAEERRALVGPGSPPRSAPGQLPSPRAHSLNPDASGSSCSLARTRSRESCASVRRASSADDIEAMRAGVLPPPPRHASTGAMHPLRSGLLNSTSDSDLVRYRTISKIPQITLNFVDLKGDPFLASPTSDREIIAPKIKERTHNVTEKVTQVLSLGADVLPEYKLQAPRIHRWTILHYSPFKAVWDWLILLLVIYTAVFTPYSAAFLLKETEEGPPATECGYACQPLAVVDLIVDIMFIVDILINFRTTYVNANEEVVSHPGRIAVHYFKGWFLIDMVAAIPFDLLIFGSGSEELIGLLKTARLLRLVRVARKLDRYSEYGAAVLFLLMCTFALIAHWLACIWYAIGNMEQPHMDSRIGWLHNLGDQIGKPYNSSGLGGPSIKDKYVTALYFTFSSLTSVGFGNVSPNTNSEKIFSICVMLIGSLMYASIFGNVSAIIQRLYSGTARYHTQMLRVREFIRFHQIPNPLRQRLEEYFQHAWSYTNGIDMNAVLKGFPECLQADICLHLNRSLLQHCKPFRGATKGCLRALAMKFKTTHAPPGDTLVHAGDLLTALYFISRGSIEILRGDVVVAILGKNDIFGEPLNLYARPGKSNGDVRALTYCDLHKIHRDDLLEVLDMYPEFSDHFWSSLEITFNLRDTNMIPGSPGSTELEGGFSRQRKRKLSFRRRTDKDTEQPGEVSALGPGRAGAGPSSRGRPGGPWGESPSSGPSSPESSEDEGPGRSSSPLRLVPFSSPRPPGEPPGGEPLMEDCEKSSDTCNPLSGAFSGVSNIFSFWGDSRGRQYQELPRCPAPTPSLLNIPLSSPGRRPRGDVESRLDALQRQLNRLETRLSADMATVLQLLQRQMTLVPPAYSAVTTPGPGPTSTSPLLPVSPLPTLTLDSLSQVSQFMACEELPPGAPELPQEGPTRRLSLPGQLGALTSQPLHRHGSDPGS
Data set [4] in a line: Bioavailability in rat at 10 mg/kg, po or 1 mg/kg, iv. The format is ADME, organism-based. To be noted: in vivo.
The species named for another data set is Homo sapiens. In words: Inhibition of human nicotinic acetylcholine receptor at 1 uM. Summed up:
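Single-concentration screen at 1 µM within a 68-membered off-target receptor panel; inhibition above 50% counted as significant.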

For data set [5], the system named is Mus musculus. In words: Cardioprotective effect in po dosed mouse assessed as inhibition of 5-HT-induced bradycardia administered 1 hr prior to 5-HT challenge. The format is functional. Summed up:
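Murine von Bezold–Jarisch reflex assay. Test agents were given orally 1 h before a 0.1 mg/kg 5-HT challenge. Read-out was block of 5-HT-induced transient bradycardia.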

The species named for data set [6] is Mus musculus. To be noted: 0.56 mg/kg.
A short description of data set [7]: Inhibition of human CYP450. The format is ADME.
For data set [8], the species on record is Mus musculus. To be noted: 1.9 mg/kg.
The next data set has as its target Cytochrome P450 2C19 (Homo sapiens, UniProt P33261). As to the kind of experiment: Inhibition of human CYP2C19. The format is ADME.

Activity calls are given as the source filed them. The rule behind the calls is not given here.

Chain of Cytochrome P450 2C19 (P33261 whole entry): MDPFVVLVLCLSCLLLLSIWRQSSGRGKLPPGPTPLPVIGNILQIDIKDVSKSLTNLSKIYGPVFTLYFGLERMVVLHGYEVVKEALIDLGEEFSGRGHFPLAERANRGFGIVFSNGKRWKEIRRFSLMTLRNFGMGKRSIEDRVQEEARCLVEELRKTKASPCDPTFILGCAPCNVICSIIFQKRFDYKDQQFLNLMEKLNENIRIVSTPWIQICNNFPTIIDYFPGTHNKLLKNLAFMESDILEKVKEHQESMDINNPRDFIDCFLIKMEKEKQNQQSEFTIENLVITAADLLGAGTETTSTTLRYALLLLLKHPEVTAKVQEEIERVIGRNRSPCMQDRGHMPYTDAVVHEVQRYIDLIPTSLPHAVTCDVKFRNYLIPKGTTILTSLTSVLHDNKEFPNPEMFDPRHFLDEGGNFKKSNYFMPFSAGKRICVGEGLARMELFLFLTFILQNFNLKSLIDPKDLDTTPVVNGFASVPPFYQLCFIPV

In the case of `CN1[C@@H]2CCC[C@H]1C[C@H](NC(=O)c1cccc3oc(-c4ccc(F)cc4)nc13)C2`, the affinity in [1], expressed as Ki, was 16.3 nM.
In turn, `CN1[C@@H]2CCC[C@H]1C[C@H](NC(=O)c1cccc3nc(-c4ccc(Cl)cc4)oc13)C2` had an inhibition constant (Ki) in data set [1] of 73.8 nM.
The same measure, in the same setting: next, `CCC[C@H]1COCCN1c1nc2c(C(=O)N[C@@H]3C[C@H]4CCC[C@@H](C3)N4C)cccc2o1`: 3.9 nM.
For `COc1ccccc1-c1nc2c(C(=O)N[C@@H]3CN4CCC3CC4)cccc2o1`, the IC50 at Cytochrome P450 3A4 was above 50000 nM; in [3], 200 nM. This compound also came in with a Ki in [1] of 47.3 nM. Further, the microsomal CLint in data set [2] came to 10.1 µL/min/mg. The bioavailability in data set [4] stood at 100%.
The compound `CCN(CC)c1nc2c(C(=O)N[C@@H]3CN4CCC3CC4)cccc2o1` returned a Ki in data set [1] of 12.4 nM.
With `COc1ccc(-c2nc3cccc(C(=O)N[C@@H]4C[C@H]5CCC[C@@H](C4)N5C)c3o2)cc1`, the Ki in data set [1] worked out at 58.5 nM.
In turn, `CC[C@H]1COC[C@H](C)N1c1nc2c(C(=O)N[C@@H]3C[C@H]4CCC[C@@H](C3)N4C)cccc2o1` displayed a Ki in data set [1] of 1 nM.
Take `CN1[C@@H]2CCC[C@H]1C[C@H](NC(=O)c1cccc3oc(N4CCOCC4)nc13)C2`: the results for the IC50 (against Cytochrome P450 3A4; in data set [3]) were above 50000 nM and 1400 nM, respectively. In addition, the Ki in data set [1] turned out to be 40 nM. For the same compound, in the data set filed under Homo sapiens, the inhibition is above 50%. Also, the microsomal CLint in data set [2] turned out to be 1 µL/min/mg. The compound further displayed a bioavailability in data set [4] of 35%.
In data set [2], `Cc1nccn1CC1CCc2c(c3ccccc3n2C)C1=O` (stereo not given) [ONDANSETRON] returned a microsomal CLint of 5.8 µL/min/mg. For the same compound, the ED50 with Mus musculus [5] was 0.54 mg/kg. This compound gave a bioavailability in data set [4] of 21%.
In [1], `CC(C)N(C)c1nc2c(C(=O)N[C@@H]3CN4CCC3CC4)cccc2o1` came in with an inhibition constant (Ki) of 66.5 nM.
Consider `O=C(N[C@@H]1CN2CCC1CC2)c1cccc2oc(N3CCOCC3)nc12`, for which the IC50 was above 100000 nM on Cytochrome P450 3A4 and 3200 nM in data set [3]. The compound further returned a microsomal CLint in [2] of 0.6 µL/min/mg. Besides, in data set [4], the bioavailability is 100%.
In turn, `CN1[C@@H]2CCC[C@H]1C[C@H](NC(=O)c1cccc3oc(N4CCOC[C@@H]4C(C)(C)C)nc13)C2` showed an inhibitory constant (Ki) in data set [1] of 2 nM.
Turning to `Nc1nc2c(C(=O)N[C@@H]3CN4CCC3CC4)cc(Cl)cc2o1`, the inhibition result in the data set filed under Mus musculus [6] is “Active”. The same compound yielded a Ki in [1] of 4.7 nM. For the same compound, the concentration for half-maximal inhibition (IC50) in [7] is above 30000 nM; in data set [3], 4800 nM. Also, the microsomal CLint in data set [2] stood at 3 µL/min/mg. Also, in the data set on Mus musculus [5], the ED50 was determined as 0.4 mg/kg.
`CNc1nc2c(C(=O)N[C@@H]3CN4CCC3CC4)cccc2o1` showed an inhibition constant Ki in [1] of 36.4 nM.
`CN1[C@@H]2CCC[C@H]1C[C@H](NC(=O)c1cccc3nc(-c4ccc(F)cc4)oc13)C2`: the inhibition constant (Ki) in data set [1] was 94.9 nM.
As for `COc1ccccc1-c1nc2c(C(=O)N[C@@H]3C[C@H]4CCC[C@@H](C3)N4C)cccc2o1`, the IC50 against Cytochrome P450 3A4 is 1100 nM; in data set [3], 400 nM. For the same compound, the inhibition constant (Ki) in data set [1] worked out at 14.9 nM. Moreover, in data set [2], the intrinsic metabolic clearance (microsomal CLint) came to 2.8 µL/min/mg. The same compound returned a bioavailability in data set [4] of 44%.
Turning to `CN1[C@@H]2CCC[C@H]1C[C@H](NC(=O)c1cccc3oc(-c4ccc(Cl)cc4)nc13)C2`, the inhibition constant Ki in data set [1] is 18 nM.
`Nc1nc2c(C(=O)N[C@@H]3CN4CCC3CC4)cccc2o1` displayed a Ki in [1] of 13.8 nM. In [7], this compound gave an IC50 above 100000 nM. In addition, in data set [2], the microsomal CLint was below 2 µL/min/mg. Also, the ED50 in the data set on Mus musculus [5] came to 1.08 mg/kg.
Turning to `CC(C)C[C@H]1COCCN1c1nc2c(C(=O)N[C@@H]3C[C@H]4CCC[C@@H](C3)N4C)cccc2o1`, the Ki in data set [1] is 3.5 nM.
In the case of `C[C@H]1CNC[C@H](C)N1c1nc2c(C(=O)N[C@@H]3C[C@H]4CCC[C@@H](C3)N4C)cccc2o1`, in data set [1], the affinity corresponds to a Ki of 2.4 nM. The inhibition result in the data set listed under Mus musculus [8] was “Active”. This compound also registered an intrinsic clearance (microsomal CLint) in data set [2] below 2 µL/min/mg. Further, the ED50 in the data set with Mus musculus [5] was determined as 0.85 mg/kg. Further, the half-inhibitory concentration (IC50) at Cytochrome P450 2C19 turned out to be 1400 nM; in data set [3], 6400 nM.
As for `CN1[C@@H]2CCC[C@H]1C[C@H](NC(=O)c1cccc3nc(-c4ccccc4)oc13)C2`, in [1], the Ki worked out at 40.4 nM.
The same measure, in the same setting: then `C[C@@H]1CN(c2nc3c(C(=O)N[C@@H]4C[C@H]5CCC[C@@H](C4)N5C)cccc3o2)C[C@H](C)O1`, with 35.3 nM.
Consider `CN1[C@@H]2CCC[C@H]1C[C@H](NC(=O)c1cccc3oc(-c4ccccc4)nc13)C2`, for which, in data set [1], the affinity corresponds to a Ki of 15.1 nM.
With `C[C@H]1COC[C@H](C)N1c1nc2c(C(=O)N[C@@H]3C[C@H]4CCC[C@@H](C3)N4C)cccc2o1`, the Ki in data set [1] amounted to 0.6 nM.
On to `CN1[C@@H]2CCC[C@H]1C[C@H](NC(=O)c1cccc3oc(C4CC4)nc13)C2`, for which the IC50 at Cytochrome P450 3A4 is above 50000 nM. The compound further gave a Ki in data set [1] of 8.3 nM. This compound had an intrinsic clearance (microsomal CLint) in [2] of 23.5 µL/min/mg. Besides, the bioavailability in [4] was 32%.
Regarding `CN1[C@@H]2CCC[C@H]1C[C@H](NC(=O)c1cccc3oc(N4CCNCC4)nc13)C2`, the affinity in [1] corresponds to a Ki of 72.2 nM.
For the compound `COc1ccc(-c2nc3c(C(=O)N[C@@H]4C[C@H]5CCC[C@@H](C4)N5C)cccc3o2)cc1`, the affinity in data set [1], expressed as Ki, was 18.8 nM.
For `Cc1[nH]cnc1CN1CCc2c(c3ccccc3n2C)C1=O` [ALOSETRON], in data set [2], the microsomal CLint was 3 µL/min/mg. The ED50 in the data set on Mus musculus [5] stood at 0.02 mg/kg. Besides, the bioavailability in data set [4] was found to be 100%.
Take `C[C@@H]1CNC[C@@H](C)N1c1nc2c(C(=O)N[C@@H]3C[C@H]4CCC[C@@H](C3)N4C)cccc2o1`: the inhibition constant (Ki) in [1] amounted to 59.4 nM.
In turn, `CC(C)[C@H]1COCCN1c1nc2c(C(=O)N[C@@H]3C[C@H]4CCC[C@@H](C3)N4C)cccc2o1` showed an inhibition constant Ki in data set [1] of 5 nM.
Compound `CC[C@H]1COCCN1c1nc2c(C(=O)N[C@@H]3C[C@H]4CCC[C@@H](C3)N4C)cccc2o1` gave a Ki in [1] of 4.6 nM.
In the case of `C[C@@H]1CNC[C@H](C)N1c1nc2c(C(=O)N[C@@H]3C[C@H]4CCC[C@@H](C3)N4C)cccc2o1`, in data set [1], the Ki stood at 37.3 nM.
In [1], `C[C@H]1CNCCN1c1nc2c(C(=O)N[C@@H]3C[C@H]4CCC[C@@H](C3)N4C)cccc2o1` came in with a Ki of 16.5 nM.
As for `O=C(N[C@@H]1CN2CCC1CC2)c1cccc2oc(C3CC3)nc12`, the IC50 against Cytochrome P450 3A4 is above 100000 nM; in data set [3], 700 nM. Further, in [1], the affinity, expressed as Ki, was 32.7 nM. Besides, in data set [2], the intrinsic clearance (microsomal CLint) came out at 4.5 µL/min/mg. In addition, in data set [4], the bioavailability was 13%.
`CCNc1nc2c(C(=O)N[C@@H]3CN4CCC3CC4)cccc2o1` yielded a Ki in data set [1] of 36.4 nM.

The values above are taken from ChEMBL document CHEMBL1268946, “Discovery of 2-substituted benzoxazole carboxamides as 5-HT3 receptor antagonists” (Bioorg Med Chem Lett, 2010).
